{
  "source": "ChEMBL document CHEMBL1122845",
  "about": "“Inhibitors of blood platelet aggregation. Effects of some 1,2-benzisothiazol-3-ones on platelet responsiveness to adenosine diphosphate and collagen” (J Med Chem, 1985)",
  "key": {"Cavia porcellus [1]": {"system": "Cavia porcellus", "assay": "The compound was tested ex vivo at a dose of 0.15 mmol/kg for ADP induced platelet aggregation in guinea pig"}, "Rattus norvegicus [2]": {"system": "Rattus norvegicus", "assay": "The compound was tested ex vivo at a dose of 0.15 mmol/kg for collagen induced platelet aggregation in rat", "format": "functional", "how_it_was_run": "(§1)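 Male rats (~200 g) or guinea pigs (~300 g), overnight fasted, n=5-10, received compound orally in 1% methylcellulose (5 mL/kg); vehicle-only controls. After 2 h, CO2 kill and vena cava blood into citrate (102 mM rat, 129 mM guinea pig). PRP set to 800000/µL (rat) or 500000/µL (guinea pig). Collagen EC50 (response of 50 mm; max 50 µg/mL) interpolated from a log plot. Dose ratio = treated/control mean EC50; t-test. Pooled PRP sometimes used.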"}, "Cavia porcellus [3]": {"system": "Cavia porcellus", "assay": "The compound was tested ex vivo at a dose of 0.15 mmol/kg for collagen induced platelet aggregation in guinea pig", "format": "functional", "how_it_was_run": "as §1"}, "Rattus norvegicus [4]": {"system": "Rattus norvegicus", "assay": "The compound was tested ex vivo at a dose of 0.15 mmol/kg for ADP induced platelet aggregation in rat"}, "Homo sapiens": {"organism": "Homo sapiens", "assay": "In vitro inhibitory activity against human platelet aggregation in the presence of collagen", "format": "functional", "how_it_was_run": "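Aggregation measured photometrically in human citrated PRP (350000 platelets/µL, stirred at 1100 rpm). Compound or saline preincubated 3 min at 37 °C. Collagen at a just-maximal level chosen for each sample (typically 0.7-1.4 µg/mL). Maximum increase in light transmission measured. IC50 = concentration giving 50% inhibition.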"}, "Rattus norvegicus [5]": {"system": "Rattus norvegicus", "assay": "The compound was tested ex vivo at a dose of 0.04 mmol/kg for ADP induced platelet aggregation in rat", "format": "functional", "how_it_was_run": "(§2)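 Fasted male rats (~200 g) or guinea pigs (~300 g), n=5-10, dosed orally (5 mL/kg) in 1% methylcellulose; methylcellulose alone as control. Killed with CO2 after 2 h. Vena cava blood citrated (102 mM rat, 129 mM guinea pig); PRP adjusted to 800000/µL (rat) or 500000/µL (guinea pig). EC25 for first-phase ADP aggregation (max 8 µM) interpolated from two 2-fold-spaced ADP levels. Dose ratio = treated/control mean EC25; Student's t-test. Some groups tested as pooled PRP.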"}, "Cavia porcellus [6]": {"system": "Cavia porcellus", "assay": "The compound was tested ex vivo at a dose of 0.04 mmol/kg for ADP induced platelet aggregation in guinea pig"}, "Cavia porcellus [7]": {"system": "Cavia porcellus", "assay": "The compound was tested ex vivo at a dose of 0.08 mmol/kg for collagen induced platelet aggregation in guinea pig", "format": "functional", "how_it_was_run": "as §1"}, "Cavia porcellus [8]": {"system": "Cavia porcellus", "assay": "The compound was tested ex vivo at a dose of 0.15 mmol/kg for ADP induced platelet aggregation in guinea pig", "format": "functional", "how_it_was_run": "as §2"}, "Rattus norvegicus [9]": {"system": "Rattus norvegicus", "assay": "The compound was tested ex vivo at a dose of 0.08 mmol/kg for collagen induced platelet aggregation in rat", "format": "functional", "how_it_was_run": "as §1"}, "Rattus norvegicus [10]": {"system": "Rattus norvegicus", "assay": "The compound was tested ex vivo at a dose of 0.08 mmol/kg for ADP induced platelet aggregation in rat", "format": "functional", "how_it_was_run": "as §2"}, "Cavia porcellus [11]": {"system": "Cavia porcellus", "assay": "The compound was tested ex vivo at a dose of 0.04 mmol/kg for ADP induced platelet aggregation in guinea pig", "format": "functional", "how_it_was_run": "as §2"}, "Rattus norvegicus [12]": {"system": "Rattus norvegicus", "assay": "The compound was tested ex vivo at a dose of 0.04 mmol/kg for collagen induced platelet aggregation in rat", "format": "functional", "how_it_was_run": "as §1"}, "Cavia porcellus [13]": {"system": "Cavia porcellus", "assay": "The compound was tested ex vivo at a dose of 0.02 mmol/kg for collagen induced platelet aggregation in guinea pig", "format": "functional", "how_it_was_run": "as §1"}, "Cavia porcellus [14]": {"system": "Cavia porcellus", "assay": "The compound was tested ex vivo at a dose of 0.08 mmol/kg for ADP induced platelet aggregation in guinea pig", "format": "functional", "how_it_was_run": "as §2"}, "Rattus norvegicus [15]": {"system": "Rattus norvegicus", "assay": "The compound was tested ex vivo at a dose of 0.15 mmol/kg for collagen induced platelet aggregation in rat"}},
  "note": "pIC50: −log10 of the molar value.",
  "data": [
    {"smiles": "CCN(CC)CCn1sc2cc(OC)c(OC)cc2c1=O", "values": [
      {"measurement": "Activity", "setting": "Cavia porcellus [1]", "result": 1.1},
      {"measurement": "Activity", "setting": "Rattus norvegicus [2]", "result": 1.5},
      {"measurement": "collagen EC50 dose ratio (treated/control)", "setting": "Cavia porcellus [3]", "result": ">47"},
      {"measurement": "Activity", "setting": "Rattus norvegicus [4]", "result": 2.2}
    ]},
    {"smiles": "O=C1C(CC[S+]([O-])c2ccccc2)C(=O)N(c2ccccc2)N1c1ccccc1", "note": "(stereo not drawn) [SULFINPYRAZONE]", "values": [
      {"measurement": "pIC50", "setting": "Homo sapiens", "result": 3.06},
      {"measurement": "Activity", "setting": "Rattus norvegicus [5]", "result": 1},
      {"measurement": "Activity", "setting": "Cavia porcellus [6]", "result": 1.1},
      {"measurement": "Activity", "setting": "Cavia porcellus [7]", "result": 6.2},
      {"measurement": "Activity", "setting": "Cavia porcellus [8]", "result": 1.1},
      {"measurement": "Activity", "setting": "Rattus norvegicus [9]", "result": 1.8},
      {"measurement": "Activity", "setting": "Rattus norvegicus [10]", "result": 1.2},
      {"measurement": "Activity", "setting": "Cavia porcellus [11]", "result": 1.1},
      {"measurement": "Activity", "setting": "Rattus norvegicus [12]", "result": 1.3},
      {"measurement": "Activity", "setting": "Rattus norvegicus [2]", "result": 1.1},
      {"measurement": "Activity", "setting": "Cavia porcellus [13]", "result": 2.9},
      {"measurement": "Activity", "setting": "Cavia porcellus [3]", "result": 3.2},
      {"measurement": "Activity", "setting": "Cavia porcellus [14]", "result": 1.6},
      {"measurement": "Activity", "setting": "Rattus norvegicus [15]", "result": 1.2}
    ]}
  ]
}
